Data published in ChEMBL document CHEMBL1155459, “On-bead screening of a combinatorial fumaric acid derived peptide library yields antiplasmodial cysteine protease inhibitors with unusual peptide sequences” (J Med Chem, 2009).
Peptide text beside a SMILES is read from it.

Legend:
[1] = target: Rhodesain (Trypanosoma brucei rhodesiense) (UniProt Q95PM0); test: Inhibition of Trypanosoma brucei rhodesiense rhodesain after 12 hrs by fluorescence spectroscopy-based on-bead assay; design: concentration or dose not given beside the values; settings: concentration not given here
Method in brief: (§1)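 Library members on resin (PEGA, theoretical loading 0.40 mmol/g; added as DMSO suspension, 0.64 mM final inhibitor) preincubated with enzyme 12 h, then Cbz-Phe-Arg-AMC 40 μM added; AMC release followed by fluorescence (ex 380/em 460 nm). Kinetics compared with inhibitor-free amino-PEGA resin.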

[2] = Inhibition of Plasmodium falciparum falcipain-2 after 12 hrs by fluorescence spectroscopy-based on-bead assay; design: concentration or dose not given beside the values; settings: concentration not given here; method in brief: as §1

Chain of Rhodesain (Trypanosoma brucei rhodesiense) (Q95PM0 1-450): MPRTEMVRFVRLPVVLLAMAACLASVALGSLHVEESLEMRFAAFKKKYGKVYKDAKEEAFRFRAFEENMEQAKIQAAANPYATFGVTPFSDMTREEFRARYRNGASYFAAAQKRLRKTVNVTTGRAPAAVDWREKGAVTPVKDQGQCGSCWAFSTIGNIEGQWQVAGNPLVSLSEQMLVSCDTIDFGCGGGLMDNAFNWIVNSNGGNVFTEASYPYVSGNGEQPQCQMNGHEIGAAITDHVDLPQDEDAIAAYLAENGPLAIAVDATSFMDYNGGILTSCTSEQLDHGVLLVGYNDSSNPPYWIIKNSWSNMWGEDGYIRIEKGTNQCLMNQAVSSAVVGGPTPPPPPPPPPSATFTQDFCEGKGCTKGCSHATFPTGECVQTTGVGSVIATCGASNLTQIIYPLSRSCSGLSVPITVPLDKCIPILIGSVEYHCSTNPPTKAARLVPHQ

Structure (SMILES)	inhibition [1] [%]	inhibition [2] [%]
CC[C@H](C)[C@H](NC(=O)[C@H](CNC(C)=O)NC(=O)/C=C/C(=O)NCC(=O)NCC(=O)N[C@@H](Cc1ccccc1)C(=O)O)C(=O)N[C@H](C(=O)N[C@H](C(N)=O)C(C)C)C(C)C (HELM PEPTIDE1{[O=C(/C=C/C(=O)[*:2])NCC(=O)NCC(=O)N[C@@H](Cc1ccccc1)C(=O)O].[O=C([C@H](CN[*:3])N[*:1])[*:2]].I.V.V.[am]}|PEPTIDE2{[ac]}$PEPTIDE1,PEPTIDE2,2:R3-1:R2$$$V2.0)	41	28
CC(C)C[C@H](NC(=O)[C@H](C)NC(=O)/C=C/C(=O)N[C@@H](C)C(=O)NCC(=O)N[C@@H](Cc1ccccc1)C(=O)O)C(=O)N[C@@H](C)C(=O)N[C@H](C(N)=O)C(C)C (HELM PEPTIDE1{[C[C@H](NC(=O)/C=C/C(=O)[*:2])C(=O)NCC(=O)N[C@@H](Cc1ccccc1)C(=O)O].A.L.A.V.[am]}$$$$V2.0)	31	62
CC(C)[C@H](NC(=O)[C@H](C)NC(=O)[C@@H](NC(=O)[C@H](C)NC(=O)/C=C/C(=O)N[C@@H](C)C(=O)NCC(=O)N[C@@H](Cc1ccccc1)C(=O)O)c1ccccc1)C(N)=O (HELM PEPTIDE1{[C[C@H](NC(=O)/C=C/C(=O)[*:2])C(=O)NCC(=O)N[C@@H](Cc1ccccc1)C(=O)O].A.[Phg].A.V.[am]}$$$$V2.0)	25	57
CC[C@H](C)[C@H](NC(=O)[C@H](CCC(N)=O)NC(=O)/C=C/C(=O)N[C@@H](C)C(=O)NCC(=O)N[C@@H](Cc1ccccc1)C(=O)O)C(=O)N[C@@H](CC(C)C)C(=O)N[C@H](C(N)=O)C(C)C (HELM PEPTIDE1{[C[C@H](NC(=O)/C=C/C(=O)[*:2])C(=O)NCC(=O)N[C@@H](Cc1ccccc1)C(=O)O].Q.I.L.V.[am]}$$$$V2.0)	47	46
CC(C)[C@H](NC(=O)[C@@H](NC(=O)[C@@H](NC(=O)[C@H](CCC(N)=O)NC(=O)/C=C/C(=O)N[C@@H](C)C(=O)NCC(=O)N[C@@H](Cc1ccccc1)C(=O)O)c1ccccc1)C(C)C)C(N)=O (HELM PEPTIDE1{[C[C@H](NC(=O)/C=C/C(=O)[*:2])C(=O)NCC(=O)N[C@@H](Cc1ccccc1)C(=O)O].Q.[Phg].V.V.[am]}$$$$V2.0)	34	46
CC(C)[C@H](NC(=O)[C@@H](NC(=O)[C@H](Cc1ccccc1)NC(=O)[C@H](Cc1ccccc1)NC(=O)/C=C/C(=O)NCC(=O)NCC(=O)N[C@@H](Cc1ccccc1)C(=O)O)C(C)C)C(N)=O (HELM PEPTIDE1{[O=C(/C=C/C(=O)[*:2])NCC(=O)NCC(=O)N[C@@H](Cc1ccccc1)C(=O)O].F.F.V.V.[am]}$$$$V2.0)	51	60
CC(=O)NC[C@H](NC(=O)/C=C/C(=O)N[C@@H](C)C(=O)NCC(=O)N[C@@H](Cc1ccccc1)C(=O)O)C(=O)N[C@@H](Cc1ccccc1)C(=O)N[C@@H](CC(C)C)C(=O)N[C@H](C(N)=O)C(C)C (HELM PEPTIDE1{[C[C@H](NC(=O)/C=C/C(=O)[*:2])C(=O)NCC(=O)N[C@@H](Cc1ccccc1)C(=O)O].[O=C([C@H](CN[*:3])N[*:1])[*:2]].F.L.V.[am]}|PEPTIDE2{[ac]}$PEPTIDE1,PEPTIDE2,2:R3-1:R2$$$V2.0)	52	43
CC(C)[C@H](NC(=O)[C@H](C)NC(=O)[C@H](Cc1ccccc1)NC(=O)[C@H](CC(N)=O)NC(=O)/C=C/C(=O)N[C@@H](C)C(=O)NCC(=O)N[C@@H](Cc1ccccc1)C(=O)O)C(N)=O (HELM PEPTIDE1{[C[C@H](NC(=O)/C=C/C(=O)[*:2])C(=O)NCC(=O)N[C@@H](Cc1ccccc1)C(=O)O].N.F.A.V.[am]}$$$$V2.0)	47	25
CC(C)[C@H](NC(=O)[C@@H](NC(=O)[C@@H](NC(=O)[C@H](Cc1ccccc1)NC(=O)/C=C/C(=O)N[C@@H](C)C(=O)NCC(=O)N[C@@H](Cc1ccccc1)C(=O)O)c1ccccc1)C(C)C)C(N)=O (HELM PEPTIDE1{[C[C@H](NC(=O)/C=C/C(=O)[*:2])C(=O)NCC(=O)N[C@@H](Cc1ccccc1)C(=O)O].F.[Phg].V.V.[am]}$$$$V2.0)	77	58
CC(=O)NC[C@H](NC(=O)/C=C/C(=O)N[C@@H](C)C(=O)NCC(=O)N[C@@H](Cc1ccccc1)C(=O)O)C(=O)N[C@@H](CC(C)C)C(=O)N[C@@H](CC(C)C)C(=O)N[C@H](C(N)=O)C(C)C (HELM PEPTIDE1{[C[C@H](NC(=O)/C=C/C(=O)[*:2])C(=O)NCC(=O)N[C@@H](Cc1ccccc1)C(=O)O].[O=C([C@H](CN[*:3])N[*:1])[*:2]].L.L.V.[am]}|PEPTIDE2{[ac]}$PEPTIDE1,PEPTIDE2,2:R3-1:R2$$$V2.0)	63	41
CC(C)C[C@H](NC(=O)[C@H](CC(N)=O)NC(=O)/C=C/C(=O)N[C@@H](C)C(=O)NCC(=O)N[C@@H](Cc1ccccc1)C(=O)O)C(=O)N[C@@H](C)C(=O)N[C@H](C(N)=O)C(C)C (HELM PEPTIDE1{[C[C@H](NC(=O)/C=C/C(=O)[*:2])C(=O)NCC(=O)N[C@@H](Cc1ccccc1)C(=O)O].N.L.A.V.[am]}$$$$V2.0)	42	33
CC(C)[C@H](NC(=O)[C@H](C)NC(=O)[C@@H](NC(=O)[C@H](Cc1ccccc1)NC(=O)/C=C/C(=O)NCC(=O)NCC(=O)N[C@@H](Cc1ccccc1)C(=O)O)c1ccccc1)C(N)=O (HELM PEPTIDE1{[O=C(/C=C/C(=O)[*:2])NCC(=O)NCC(=O)N[C@@H](Cc1ccccc1)C(=O)O].F.[Phg].A.V.[am]}$$$$V2.0)	51	62
CC(=O)NC[C@H](NC(=O)/C=C/C(=O)NCC(=O)NCC(=O)N[C@@H](Cc1ccccc1)C(=O)O)C(=O)N[C@@H](Cc1ccccc1)C(=O)N[C@@H](CC(C)C)C(=O)N[C@H](C(N)=O)C(C)C (HELM PEPTIDE1{[O=C(/C=C/C(=O)[*:2])NCC(=O)NCC(=O)N[C@@H](Cc1ccccc1)C(=O)O].[O=C([C@H](CN[*:3])N[*:1])[*:2]].F.L.V.[am]}|PEPTIDE2{[ac]}$PEPTIDE1,PEPTIDE2,2:R3-1:R2$$$V2.0)	51	59
CC(C)[C@H](NC(=O)[C@H](C)NC(=O)[C@H](Cc1ccccc1)NC(=O)[C@H](Cc1ccccc1)NC(=O)/C=C/C(=O)N[C@@H](C)C(=O)NCC(=O)N[C@@H](Cc1ccccc1)C(=O)O)C(N)=O (HELM PEPTIDE1{[C[C@H](NC(=O)/C=C/C(=O)[*:2])C(=O)NCC(=O)N[C@@H](Cc1ccccc1)C(=O)O].F.F.A.V.[am]}$$$$V2.0)	37	30
CC[C@H](C)[C@H](NC(=O)[C@H](CCC(N)=O)NC(=O)/C=C/C(=O)NCC(=O)NCC(=O)N[C@@H](Cc1ccccc1)C(=O)O)C(=O)N[C@H](C(=O)N[C@H](C(N)=O)C(C)C)C(C)C (HELM PEPTIDE1{[O=C(/C=C/C(=O)[*:2])NCC(=O)NCC(=O)N[C@@H](Cc1ccccc1)C(=O)O].Q.I.V.V.[am]}$$$$V2.0)	37	30
CC(C)[C@H](NC(=O)[C@@H](NC(=O)[C@H](Cc1ccccc1)NC(=O)[C@H](Cc1ccccc1)NC(=O)/C=C/C(=O)N[C@@H](C)C(=O)NCC(=O)N[C@@H](Cc1ccccc1)C(=O)O)C(C)C)C(N)=O (HELM PEPTIDE1{[C[C@H](NC(=O)/C=C/C(=O)[*:2])C(=O)NCC(=O)N[C@@H](Cc1ccccc1)C(=O)O].F.F.V.V.[am]}$$$$V2.0)	38	37
CC(C)[C@H](NC(=O)[C@@H](NC(=O)[C@@H](NC(=O)[C@H](Cc1ccccc1)NC(=O)/C=C/C(=O)NCC(=O)NCC(=O)N[C@@H](Cc1ccccc1)C(=O)O)c1ccccc1)C(C)C)C(N)=O (HELM PEPTIDE1{[O=C(/C=C/C(=O)[*:2])NCC(=O)NCC(=O)N[C@@H](Cc1ccccc1)C(=O)O].F.[Phg].V.V.[am]}$$$$V2.0)	68	35
CC(C)[C@H](NC(=O)[C@H](C)NC(=O)[C@@H](NC(=O)[C@H](CC(N)=O)NC(=O)/C=C/C(=O)NCC(=O)NCC(=O)N[C@@H](Cc1ccccc1)C(=O)O)c1ccccc1)C(N)=O (HELM PEPTIDE1{[O=C(/C=C/C(=O)[*:2])NCC(=O)NCC(=O)N[C@@H](Cc1ccccc1)C(=O)O].N.[Phg].A.V.[am]}$$$$V2.0)	48	64
CC(C)[C@H](NC(=O)[C@H](C)NC(=O)[C@@H](NC(=O)[C@H](CC(N)=O)NC(=O)/C=C/C(=O)N[C@@H](C)C(=O)NCC(=O)N[C@@H](Cc1ccccc1)C(=O)O)c1ccccc1)C(N)=O (HELM PEPTIDE1{[C[C@H](NC(=O)/C=C/C(=O)[*:2])C(=O)NCC(=O)N[C@@H](Cc1ccccc1)C(=O)O].N.[Phg].A.V.[am]}$$$$V2.0)	44	35
CC[C@H](C)[C@H](NC(=O)[C@H](Cc1ccccc1)NC(=O)/C=C/C(=O)N[C@@H](C)C(=O)NCC(=O)N[C@@H](Cc1ccccc1)C(=O)O)C(=O)N[C@@H](CC(C)C)C(=O)N[C@H](C(N)=O)C(C)C (HELM PEPTIDE1{[C[C@H](NC(=O)/C=C/C(=O)[*:2])C(=O)NCC(=O)N[C@@H](Cc1ccccc1)C(=O)O].F.I.L.V.[am]}$$$$V2.0)	61	51
CC(C)C[C@H](NC(=O)[C@H](CCC(N)=O)NC(=O)/C=C/C(=O)N[C@@H](C)C(=O)NCC(=O)N[C@@H](Cc1ccccc1)C(=O)O)C(=O)N[C@@H](C)C(=O)N[C@H](C(N)=O)C(C)C (HELM PEPTIDE1{[C[C@H](NC(=O)/C=C/C(=O)[*:2])C(=O)NCC(=O)N[C@@H](Cc1ccccc1)C(=O)O].Q.L.A.V.[am]}$$$$V2.0)	7	54
CC[C@H](C)[C@H](NC(=O)[C@H](CC(N)=O)NC(=O)/C=C/C(=O)N[C@@H](C)C(=O)NCC(=O)N[C@@H](Cc1ccccc1)C(=O)O)C(=O)N[C@@H](C)C(=O)N[C@H](C(N)=O)C(C)C (HELM PEPTIDE1{[C[C@H](NC(=O)/C=C/C(=O)[*:2])C(=O)NCC(=O)N[C@@H](Cc1ccccc1)C(=O)O].N.I.A.V.[am]}$$$$V2.0)	17	38
